From ChEMBL document CHEMBL1221342, “Synthesis and in vitro antitumor activity of new 4,5-dihydropyrazole derivatives” (Bioorg Med Chem, 2010)

How the values were obtained:
NCI-H460 [1] = experiment: Cytotoxicity against human NCI-H460 cells after 72 hrs by SRB assay; assay type: functional, cell-based; details: NCI-H460, 72 h
Procedure, shortened: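 NCI-H460 (ATCC) cells seeded in 96-well plates in growth medium. Scalar drug concentrations added 24 h after plating, then 72 h exposure. Surviving cells stained with sulforhodamine B, OD read at 570 nm. IC50 (50% growth inhibition) fitted from dose–response curves. Mean ± SE of at least three independent experiments.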

HCT-15 = experiment: Growth inhibition of human HCT15 cells after 48 hrs by SRB assay; assay type: functional; details: HCT-15, 48 h
Procedure, shortened: (§1)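 NCI 60-cell-line screen. Cells grown in RPMI1640 with 5% fetal calf serum and 2 mM L-glutamine, with inoculum density set by cell line. Preincubated 24 h, then given compound in DMSO at 10^-4 to 10^-8 M (five 10-fold steps) for 48 h continuous exposure. Growth measured by SRB protein assay. GI50, TGI and LC50 reported as –log molar.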

SF-268 = experiment: Growth inhibition of human SF268 cells after 48 hrs by SRB assay; assay type: functional; details: SF-268, 48 h; procedure, shortened: as §1
SR = experiment: Growth inhibition of human SR cells after 48 hrs by SRB assay; assay type: functional; procedure, shortened: as §1
SK-MEL-5 = experiment: Growth inhibition of human SK-MEL-5 cells after 48 hrs by SRB assay; assay type: functional; details: SK-MEL-5, 48 h; procedure, shortened: as §1
HL-60(TB) = experiment: Growth inhibition of human HL-60(TB) cells after 48 hrs by SRB assay; assay type: functional; details: HL-60, 48 h
Procedure, shortened: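 NCI 60-cell-line screen: cells grown in RPMI1640 with 5% fetal calf serum and 2 mM L-glutamine, preincubated 24 h, then exposed to compound in DMSO at five concentrations (10^-4 to 10^-8 M) for 48 h continuous exposure. Growth estimated by sulforhodamine B protein assay; reported as pGI50 (-log molar concentration inhibiting net cell growth by 50%).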

SK-OV-3 = experiment: Growth inhibition of human SKOV3 cells after 48 hrs by SRB assay; assay type: functional; details: SK-OV-3, 48 h; procedure, shortened: as §1
RXF 393 = experiment: Growth inhibition of human RXF393 cells after 48 hrs by SRB assay; assay type: functional; details: RXF 393, 48 h; procedure, shortened: as §1
SK-MEL-2 = experiment: Growth inhibition of human SK-MEL-2 cells after 48 hrs by SRB assay; assay type: functional; details: SK-MEL-2, 48 h; procedure, shortened: as §1
MCF7 = experiment: Growth inhibition of human MCF7 cells after 48 hrs by SRB assay; assay type: functional; details: MCF7, 48 h; procedure, shortened: as §1
UO-31 = experiment: Growth inhibition of human UO31 cells after 48 hrs by SRB assay; assay type: functional; details: UO-31, 48 h; procedure, shortened: as §1
A498 = experiment: Growth inhibition of human A498 cells after 48 hrs by SRB assay; assay type: functional; details: A498, 48 h; procedure, shortened: as §1
MDA-MB-435 = experiment: Growth inhibition of human MDA-MB-435 cells after 48 hrs by SRB assay; assay type: functional; details: MDA-MB-435, 48 h; procedure, shortened: as §1
PC-3 = experiment: Growth inhibition of human PC3 cells after 48 hrs by SRB assay; assay type: functional; details: PC-3, 48 h; procedure, shortened: as §1
T47D = experiment: Growth inhibition of human T47D cells after 48 hrs by SRB assay; assay type: functional; procedure, shortened: as §1
TK-10 = experiment: Growth inhibition of human TK10 cells after 48 hrs by SRB assay; assay type: functional; details: TK-10, 48 h; procedure, shortened: as §1
CCRF-CEM = experiment: Growth inhibition of human CCRF-CEM cells after 48 hrs by SRB assay; assay type: functional; procedure, shortened: as §1
SW-620 = experiment: Growth inhibition of human SW620 cells after 48 hrs by SRB assay; assay type: functional; details: SW-620, 48 h; procedure, shortened: as §1
UACC-62 = experiment: Growth inhibition of human UACC62 cells after 48 hrs by SRB assay; assay type: functional; details: UACC-62, 48 h; procedure, shortened: as §1
KM12 = experiment: Growth inhibition of human KM12 cells after 48 hrs by SRB assay; assay type: functional; details: KM12, 48 h; procedure, shortened: as §1
Malme-3M = experiment: Growth inhibition of human MALME-3M cells after 48 hrs by SRB assay; assay type: functional; procedure, shortened: as §1
SF-539 = experiment: Growth inhibition of human SF539 cells after 48 hrs by SRB assay; assay type: functional; details: SF-539, 48 h; procedure, shortened: as §1
DU-145 = experiment: Growth inhibition of human DU145 cells after 48 hrs by SRB assay; assay type: functional; details: DU-145, 48 h; procedure, shortened: as §1
MOLT-4 = experiment: Growth inhibition of human MOLT4 cells after 48 hrs by SRB assay; assay type: functional; details: MOLT-4, 48 h; procedure, shortened: as §1
SNB-75 = experiment: Growth inhibition of human SNB75 cells after 48 hrs by SRB assay; assay type: functional; details: SNB-75, 48 h; procedure, shortened: as §1
U-251 = experiment: Growth inhibition of human U251 cells after 48 hrs by SRB assay; assay type: functional; details: U-251, 48 h; procedure, shortened: as §1
NCI/ADR-RES = experiment: Growth inhibition of human NCI/ADR-RES cells after 48 hrs by SRB assay; assay type: functional; procedure, shortened: as §1
HCT-116 = experiment: Growth inhibition of human HCT116 cells after 48 hrs by SRB assay; assay type: functional; details: HCT-116, 48 h; procedure, shortened: as §1
OVCAR-4 = experiment: Growth inhibition of human OVCAR4 cells after 48 hrs by SRB assay; assay type: functional; details: OVCAR-4, 48 h; procedure, shortened: as §1
EKVX = experiment: Growth inhibition of human EKVX cells after 48 hrs by SRB assay; assay type: functional; procedure, shortened: as §1
[2] = Growth inhibition of human Hs 578T cells after 48 hrs by SRB assay; assay type: functional; procedure, shortened: as §1
786-0 = experiment: Growth inhibition of human 786-0 cells after 48 hrs by SRB assay; assay type: functional; details: 786-0, 48 h; procedure, shortened: as §1
NCI-H460 [3] = experiment: Growth inhibition of human NCI-H460 cells after 48 hrs by SRB assay; assay type: functional; details: NCI-H460, 48 h; procedure, shortened: as §1
BT-549 = experiment: Growth inhibition of human BT549 cells after 48 hrs by SRB assay; assay type: functional; details: BT-549, 48 h; procedure, shortened: as §1

COc1cc(C2=NNC(c3ccc(N(C)C)cc3)C2)cc(OC)c1OC (stereo unspecified)
IC50 (NCI-H460 [1]): 1.1 µM | GI50 (HCT-15): 2.51 µM | TGI (HCT-15; read-out: pTGI (converted)): > 100 µM | GI50 (SF-268): 2 µM | TGI (SF-268; read-out: pTGI (converted)): > 100 µM | GI50 (SR): 0.251 µM | TGI (SR; read-out: pTGI (converted)): 7.94 µM | GI50 (SK-MEL-5): 2 µM | TGI (SK-MEL-5; read-out: pTGI (converted)): 6.31 µM | GI50 (HL-60(TB)): 1.58 µM | TGI (HL-60(TB); read-out: pTGI (converted)): 5.01 µM | GI50 (SK-OV-3): 3.98 µM | TGI (SK-OV-3; read-out: pTGI (converted)): > 100 µM | GI50 (RXF 393): 1.26 µM | TGI (RXF 393; read-out: pTGI (converted)): 5.01 µM | GI50 (SK-MEL-2): 3.16 µM | TGI (SK-MEL-2; read-out: pTGI (converted)): 31.6 µM | GI50 (MCF7): 0.398 µM | TGI (MCF7; read-out: pTGI (converted)): > 100 µM | GI50 (UO-31): 5.01 µM | TGI (UO-31; read-out: pTGI (converted)): 50.1 µM | GI50 (A498): 3.16 µM | TGI (A498; read-out: pTGI (converted)): 7.94 µM | GI50 (MDA-MB-435): 1 µM | GI50 (PC-3): 0.794 µM | TGI (PC-3; read-out: pTGI (converted)): > 100 µM | GI50 (T47D): 20 µM | TGI (T47D; read-out: pTGI (converted)): > 100 µM | GI50 (TK-10): 10 µM | TGI (TK-10; read-out: pTGI (converted)): > 100 µM | GI50 (CCRF-CEM): 1.58 µM | TGI (CCRF-CEM; read-out: pTGI (converted)): 6.31 µM | GI50 (SW-620): 0.398 µM | TGI (SW-620; read-out: pTGI (converted)): > 100 µM | GI50 (UACC-62): 3.98 µM | TGI (UACC-62; read-out: pTGI (converted)): > 100 µM | GI50 (KM12): 0.501 µM | TGI (KM12; read-out: pTGI (converted)): 12.6 µM | GI50 (Malme-3M): 7.94 µM | TGI (Malme-3M; read-out: pTGI (converted)): > 100 µM | GI50 (SF-539): 0.501 µM | TGI (SF-539; read-out: pTGI (converted)): 3.16 µM | GI50 (DU-145): 2 µM | TGI (DU-145; read-out: pTGI (converted)): 5.01 µM | GI50 (MOLT-4): 3.16 µM | TGI (MOLT-4; read-out: pTGI (converted)): 12.6 µM | GI50 (SNB-75): 1 µM | TGI (SNB-75; read-out: pTGI (converted)): > 100 µM | GI50 (U-251): 0.631 µM | TGI (U-251; read-out: pTGI (converted)): > 100 µM | GI50 (NCI/ADR-RES): 2 µM | TGI (NCI/ADR-RES; read-out: pTGI (converted)): > 100 µM | GI50 (HCT-116): 2 µM | TGI (HCT-116; read-out: pTGI (converted)): 20 µM | GI50 (OVCAR-4): 15.8 µM | TGI (OVCAR-4; read-out: pTGI (converted)): > 100 µM | GI50 (EKVX): 2 µM | TGI (EKVX; read-out: pTGI (converted)): 6.31 µM | GI50 [2]: 2.51 µM | TGI ([2]; read-out: pTGI (converted)): 6.31 µM | GI50 (786-0): 2 µM | TGI (786-0; read-out: pTGI (converted)): > 100 µM | GI50 (NCI-H460 [3]): 1.26 µM | TGI (NCI-H460 [3]; read-out: pTGI (converted)): 6.31 µM | GI50 (BT-549): 0.794 µM | TGI (BT-549; read-out: pTGI (converted)): 10 µM
